What is called IC50 is the concentration that gives 50% inhibition.

Calls of active or inactive are those of the source. The calls are words filed in the database; no cut-off is given here.

Activity, IC50 and MTD data for one molecule are collected here from ChEMBL document CHEMBL3112586, “Synthesis of neolignans as microtubule stabilisers” (Bioorg Med Chem, 2014).

Data set [1] deals with Mus musculus. Briefly: Toxicity in Swiss albino mouse assessed as change in triglyceride level at 5 mg/kg, po (reference value: 121.45 +/- 24.02 mg/dL). Set-up: dose 5 mg/kg, route oral. The data set is classed as organism-based. The following applies: in vivo.
Data set [2] concerns Mus musculus. As to the kind of experiment: Toxicity in Swiss albino mouse assessed as change in total haemoglobin level at 300 mg/kg, po (reference value: 11.39 +/- 0.84 g/dL). The conditions noted are these: in vivo. The data set is classed as organism-based. Also noted: dose 300 mg/kg, route oral.
The test system of data set [3] is MCF7. As to the kind of experiment: Induction of microtubule polymerization in human MCF7 cells assessed as actin-tubulin cytoskeleton stabilization at 10 to 40 uM by confocal microscopy. The data set is classed as cell-based. The method, boiled down:
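MCF-7 cells treated, immunostained for actin and tubulin, and examined by confocal microscopy; paclitaxel-treated cells as positive control.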

Data set [4] relates to Mus musculus. As to the kind of experiment: Toxicity in Swiss albino mouse assessed as change in body weight at 300 mg/kg, po (reference value: 24.5 +/- 0.76 g). Also noted: dose 300 mg/kg, route oral. The following applies: in vivo. The data set is classed as organism-based.
For data set [5], the system named is Mus musculus. Briefly: Toxicity in Swiss albino mouse assessed as absolute heart weight at 5 to 1000 mg/kg, po relative to control. It is filed as organism-based. Also noted: dose 5-1000 mg/kg, route oral. The conditions noted are these: in vivo.
Data set [6] deals with Mus musculus. Briefly: Toxicity in Swiss albino mouse assessed as change in total haemoglobin level at 1000 mg/kg, po (reference value: 11.39 +/- 0.84 g/dL). The data set is classed as organism-based. The conditions noted are these: in vivo. Also noted: dose 1000 mg/kg, route oral.
The test system of data set [7] is Mus musculus. Briefly: Toxicity in Swiss albino mouse assessed as change in SGPT level at 1000 mg/kg, po (reference value: 12.28 +/- 3.73 U/L). The conditions noted are these: in vivo. It is filed as organism-based. Also noted: dose 1000 mg/kg, route oral.
The subject of data set [8] is MDA-MB-231. Briefly: Cytotoxicity against human MDA-MB-231 cells after 48 to 72 hrs by MTT assay. It is filed as functional, cell-based. The method, boiled down: (§1)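 Cells in DMEM, 10% FBS, 37 °C, 5% CO2, plated and incubated 24 h; compounds diluted in phenol-red-free DMEM with 0.5% FBS, vehicle control; after exposure, MTT (5 mg/mL stock) added 3 h, formazan dissolved in DMSO, absorbance 570 nm; IC50 derived; podophyllotoxin and tamoxifen positive controls.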

For data set [9], the system named is Mus musculus. As to the kind of experiment: Toxicity in Swiss albino mouse assessed as change in WBC count at 5 mg/kg, po (reference value: 14.2 +/- 7.49 X 10^3/mm'3). It is filed as organism-based. Set-up: dose 5 mg/kg, route oral. The conditions noted are these: in vivo.
In data set [10] the test system is MCF7. As to the kind of experiment: Cell cycle arrest in human MCF7 cells assessed as accumulation at G2/M phase at 5 to 30 uM after 24 hrs by propidium iodide staining-based FACS analysis. The data set is classed as functional. The method, boiled down:
(§2)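 MCF-7 in DMEM, 10% FBS, 37 °C, 5% CO2; treated 24 h, harvested, washed cold PBS, resuspended 2 × 10⁶ cells/ml, fixed absolute ethanol, RNase A treated, propidium iodide (50 µg/mL) 30 min room temperature; DNA content by flow cytometry; phase distribution versus untreated control.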
(Flow cytometry measures light scatter and fluorescence of single cells or particles in a stream.)

The subject of data set [11] is Mus musculus. Briefly: Toxicity in Swiss albino mouse assessed as relative spleen weight at 5 to 1000 mg/kg, po relative to control. The following applies: in vivo. Also noted: dose 5-1000 mg/kg, route oral. It is filed as organism-based. The essentials:
(§3)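 One oral dose (5–1000 mg/kg; DMSO then 0.7% carboxymethyl cellulose vehicle; controls vehicle-only) was given to groups of 6 mice (3 male, 3 female). On day 7 the animals were sacrificed and necropsied for gross pathology. Absolute and relative weights of vital organs were recorded and compared with control.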

Data set [12] relates to Mus musculus. As to the kind of experiment: Toxicity in Swiss albino mouse assessed as relative brain weight at 5 to 1000 mg/kg, po relative to control. It is filed as organism-based. The following applies: in vivo. Set-up: dose 5-1000 mg/kg, route oral. The method, boiled down: as §3
Data set [13] deals with Mus musculus. Briefly: Toxicity in Swiss albino mouse assessed as absolute brain weight at 5 to 1000 mg/kg, po relative to control. It is filed as organism-based. Set-up: dose 5-1000 mg/kg, route oral. The following applies: in vivo.
In data set [14] the test system is Mus musculus. As to the kind of experiment: Toxicity in Swiss albino mouse assessed as change in RBC count at 300 mg/kg, po (reference value: 5.43 +/- 0.27 million/mm'3). The following applies: in vivo. It is filed as organism-based. Set-up: dose 300 mg/kg, route oral.
Data set [15] deals with MDA-MB-231. Briefly: Cytotoxicity against human MDA-MB-231 cells after 48 hrs by MTT assay. The data set is classed as functional, cell-based. The conditions noted are these: MDA-MB-231, 48 h. The essentials:
as §1
(In general: Tetrazolium dyes change colour on reduction, which living cells bring about.)

The subject of data set [16] is MCF7. As to the kind of experiment: Cytotoxicity against human MCF7 cells after 24 hrs by MTT assay. It is filed as functional, cell-based. The conditions noted are these: MCF7, 24 h. The essentials:
as §1

Data set [17] concerns Mus musculus. As to the kind of experiment: Toxicity in Swiss albino mouse assessed as change in SGOT level at 300 mg/kg, po (reference value: 25.27 +/- 1.32 U/L). It is filed as organism-based. Also noted: dose 300 mg/kg, route oral. The conditions noted are these: in vivo.
The subject of data set [18] is Mus musculus. Briefly: Toxicity in Swiss albino mouse assessed as change in cholesterol level at 300 mg/kg, po (reference value: 81.64 +/- 4.26 mg/dL). It is filed as organism-based. Also noted: dose 300 mg/kg, route oral. The conditions noted are these: in vivo.
Data set [19] relates to MDA-MB-231. As to the kind of experiment: Cytotoxicity against human MDA-MB-231 cells after 24 hrs by MTT assay. The following applies: MDA-MB-231, 24 h. The data set is classed as functional, cell-based. The method, boiled down: as §1
Data set [20] is described as follows: Toxicity in po dosed Swiss albino mouse. The conditions noted are these: in vivo. It is filed as organism-based. The method, boiled down:
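Acute oral toxicity per OECD guideline 423. Mice of 20–25 g, 3 male and 3 female per group (n = 6), acclimatised 7 days. Single oral dose of 5, 50, 300 or 1000 mg/kg in DMSO suspended in 0.7% carboxymethyl cellulose; controls got vehicle only. Mortality and clinical signs checked hourly on the dosing day, then daily. On day 7: body weight, haematology, serum biochemistry, necropsy and organ weights.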

Data set [21] relates to MCF7. Briefly: Cell cycle arrest in human MCF7 cells assessed as decrease in S phase at 5 to 30 uM after 24 hrs by propidium iodide staining-based FACS analysis relative to untreated control. It is filed as functional. The essentials: as §2
In data set [22] the test system is Mus musculus. Briefly: Toxicity in Swiss albino mouse assessed as relative kidney weight at 5 to 1000 mg/kg, po relative to control. The data set is classed as organism-based. Also noted: dose 5-1000 mg/kg, route oral. The following applies: in vivo. The essentials: as §3
Data set [23] deals with MCF7. Briefly: Cell cycle arrest in human MCF7 cells assessed as accumulation at G2 phase at 5 to 30 uM after 24 hrs by propidium iodide staining-based FACS analysis. The data set is classed as functional. The essentials: as §2
Data set [24] has as its system Mus musculus. As to the kind of experiment: Toxicity in Swiss albino mouse assessed as relative liver weight at 5 to 1000 mg/kg, po relative to control. The data set is classed as organism-based. Set-up: dose 5-1000 mg/kg, route oral. The conditions noted are these: in vivo. The method, boiled down: as §3

`CCOC(=O)/C=C/c1ccc(O)c(/C(=C/c2ccc(O)cc2)C(=O)OCC)c1`: the Activity was 106.46 mg/dL with Mus musculus [1]; 10.83 g/dL with Mus musculus [2]; 25 g in the data set on Mus musculus [4]; “Non-toxic” in the data set on Mus musculus [5]; 13.32 g/dL in the data set with Mus musculus [6]; 21.95 U/L in the data set on Mus musculus [7]. Besides, the Activity with Mus musculus [9] was 14.6 ×10³ /mm3; in the data set with Mus musculus [11], “Non-toxic”; with Mus musculus [12] it was “Non-toxic”; with Mus musculus [13], “Non-toxic”; in the data set on Mus musculus [14], 5.11 million/mm3; with Mus musculus [17] it was 37.95 U/L. Further, the Activity in the data set with Mus musculus [18] is 77.65 mg/dL; in the data set on Mus musculus [22], “Non-toxic”; in the data set on Mus musculus [24], “Non-toxic”. For the same molecule, the outcome in the data set on MCF7 [3] was inactive. Moreover, the outcome in the data set with MDA-MB-231 [8], in the data set on MCF7 [10], in the data set with MCF7 [21] and with MCF7 [23] was Active. For the same molecule, the IC50 in the data set with MDA-MB-231 [15] was found to be 6.47 µM; in the data set with MCF7 [16], 12 µM; in the data set on MDA-MB-231 [19] it was 15 µM. This molecule also came in with an MTD in data set [20] of 300 mg/kg.
